The values that follow come from ChEMBL document CHEMBL3862007, “Synthesis and antimicrobial activity of small cationic amphipathic aminobenzamide marine natural product mimics and evaluation of relevance against clinical isolates including ESBL-CARBA producing multi-resistant bacteria” (Bioorg Med Chem, 2016).

A value given as a limit tells only on which side of the number the result lay.

For data set [1], the system named is Escherichia coli. Nature of the data set: Antibacterial activity against Escherichia coli clinical isolate after 24 hrs by microdilution method. Format: functional. On the technique in general: In broth dilution the organism is exposed to a series of concentrations in liquid medium.
Data set [2] concerns Bacillus subtilis. Nature of the data set: Antibacterial activity against Bacillus subtilis 168 ATCC 23857 after 48 hrs by microdilution method. Format: functional. The note with it: subsp. subtilis str. 168 ATCC 23857, 48 h.
The subject of data set [3] is Pseudomonas aeruginosa. The data set can be described thus: Antibacterial activity against Pseudomonas aeruginosa clinical isolate after 24 hrs by microdilution method. Format: functional.
In data set [4] the test system is Staphylococcus aureus. Nature of the data set: Antibacterial activity against Staphylococcus aureus ATCC 9144 after 48 hrs by microdilution method. The note with it: ATCC 9144, 48 h. Format: functional.
Data set [5] concerns Klebsiella pneumoniae. The data set can be described thus: Antibacterial activity against Klebsiella pneumoniae clinical isolate after 24 hrs by microdilution method. Format: functional.
The subject of data set [6] is Enterococcus sp. Nature of the data set: Antibacterial activity against Enterococcus sp. clinical isolate after 24 hrs by microdilution method. Format: functional.
Data set [7] concerns Pseudomonas aeruginosa. The data set can be described thus: Antibacterial activity against Pseudomonas aeruginosa PAO1 DSM 19880 (ATCC 15692) after 48 hrs by microdilution method. Format: functional.
Data set [8] is described as follows: Selectivity index, ratio of hemolytic EC50 for human RBC to MIC for Staphylococcus aureus ATCC 9144.
Data set [9] can be described thus: Hemolytic activity in human RBC after 1 hr. Format: ADME, cell-based. The note with it: Erythrocyte.
Data set [10] is described as follows: Antibacterial activity against methicillin-resistant Staphylococcus epidermidis RP62A CCUG 31568 (ATCC 35984) after 48 hrs by microdilution method. Format: functional. The gist of the method:
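Broth microdilution MIC against the reference-strain panel. Compounds were supplied as HCl salts for aqueous solubility in the test medium. Precipitation in the test buffer is flagged at higher concentrations.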

The subject of data set [11] is Escherichia coli. The data set can be described thus: Antibacterial activity against Escherichia coli ATCC 25922 after 48 hrs by microdilution method. Format: functional. The note with it: ATCC 25922, 48 h.
Data set [12] deals with Staphylococcus aureus. The data set can be described thus: Antibacterial activity against Staphylococcus aureus clinical isolate after 24 hrs by microdilution method. Format: functional.
Data set [13] relates to Corynebacterium glutamicum. Nature of the data set: Antibacterial activity against Corynebacterium glutamicum ATCC 13032 after 48 hrs by microdilution method. Format: functional. The note with it: ATCC 13032, 48 h.
In data set [14] the test system is Bacillus subtilis. Nature of the data set: Membranolytic activity in Bacillus subtilis 168 ATCC 23857 carrying pCSS962 plasmid measured every second for 30 secs by luciferase reporter assay. Format: functional. The note with it: subsp. subtilis str. 168 ATCC 23857. The gist of the method: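 B. subtilis 168 carrying pCSS962 (luciferase-expressing) was added as a suspension already containing D-luciferin, with luminescence read in real time up to 120 s. Water served as the untreated control. Chlorhexidine was added to all samples at 30 s as a membranolytic control. Fold induction is the peak sample luminescence over the water-control maximum after chlorhexidine, from two independent experiments.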
On the technique in general: A reporter such as luciferase makes a cellular process visible.

Data set [15] is described as follows: Aqueous solubility of the compound. Format: physicochemical. The note with it: buffer.

The MIC is the smallest concentration in the dilution series that meets the test's criterion for growth inhibition. Read a low MIC as inhibition by little substance. The term EC50 denotes the concentration giving half of the maximal effect. Read a high EC50 as lower potency in that assay. `CC(C)(C)c1cc(C(=O)Nc2cc3ccccc3cc2C(=O)NCCN)cc(C(C)(C)C)c1.Cl`: the MIC in [1] is 8 µg/mL; in data set [2] it was 4 µg/mL; in [3], over 64 µg/mL; in data set [4], 2 µg/mL; in data set [5], 64 µg/mL; in data set [6] it was 2 µg/mL. For the same molecule, the MIC was over 128 µg/mL in [7]; 8 µg/mL in [10]; 8 µg/mL in data set [11]; 2 µg/mL in [12]; 2 µg/mL in data set [13]. Further, the Selectivity Index in [8] came out at 11.5. Besides, the EC50 in data set [9] turned out to be 23 µg/mL.

For the molecule `CC(C)(C)c1cc(C(=O)Nc2cc3ccccc3cc2C(=O)NCCNC(=N)N)cc(C(C)(C)C)c1.Cl`, the MIC was 16 µg/mL in [1]; 1 µg/mL in [2]; over 64 µg/mL in data set [3]; 2 µg/mL in data set [4]; 32 µg/mL in [5]; 8 µg/mL in data set [6]. Further, the MIC in data set [7] turned out to be 64 µg/mL; in data set [10], 2 µg/mL; in data set [11], 16 µg/mL; in [12], 4 µg/mL; in data set [13] it was 1 µg/mL. In addition, the Selectivity Index in data set [8] is over 8. Moreover, in data set [9], the EC50 was over 16 µg/mL.

Take `CC(C)(C)c1cc(C(=O)Nc2ccccc2C(=O)NCCN)cc(C(C)(C)C)c1.Cl`: the MIC in data set [1] was 16 µg/mL; in data set [2], 4 µg/mL; in data set [3], over 64 µg/mL; in data set [4], 8 µg/mL; in data set [5], 32 µg/mL; in data set [6] it was 8 µg/mL. For the same molecule, the minimum inhibitory concentration (MIC) turned out to be 64 µg/mL in data set [7]; 8 µg/mL in data set [10]; 16 µg/mL in data set [11]; 8 µg/mL in data set [12]; 4 µg/mL in data set [13]. The Selectivity Index in [8] is 3.6. Also, the EC50 in [9] was 29 µg/mL.

In the case of `CC(C)(C)c1cc(C(=O)Nc2ccccc2C(=O)NCCCN)cc(C(C)(C)C)c1.Cl`, in data set [14], the Activity result is “Dose-dependent effect”. Also, the MIC in [2] was 4 µg/mL; in data set [4], 8 µg/mL; in [7], 32 µg/mL; in data set [10] it was 8 µg/mL; in [11] it was 16 µg/mL; in data set [13], 4 µg/mL. Further, in [8], the Selectivity Index turned out to be 2.9. In data set [9], this molecule had a 50% effective concentration (EC50) of 23 µg/mL.

Regarding `CC(C)(C)c1cc(C(=O)Nc2ccc(C(=O)NCCN)cc2)cc(C(C)(C)C)c1.Cl`, the MIC in [1] was found to be 8 µg/mL; in [2], 4 µg/mL; in [3] it was 16 µg/mL; in data set [4], 8 µg/mL; in [5] it was 16 µg/mL; in data set [6], 16 µg/mL. Moreover, the MIC in [7] amounted to 16 µg/mL; in data set [10] it was 8 µg/mL; in data set [11], 8 µg/mL; in data set [12] it was 8 µg/mL; in [13], 4 µg/mL. In data set [8], the Selectivity Index turned out to be 3.5. Besides, in data set [9], it took 28 µg/mL to reach a half-maximal effect (EC50).

Consider `CC(C)(C)c1cc(C(=O)NCc2ccc(C(=O)NCCNC(=N)N)cc2)cc(C(C)(C)C)c1.Cl`, for which the MIC in [2] was found to be 8 µg/mL; in data set [4], 8 µg/mL; in data set [7], 16 µg/mL; in data set [10], 8 µg/mL; in data set [11] it was 16 µg/mL; in data set [13] it was 2 µg/mL. Besides, the solubility result in [15] was “Insoluble”. For the same molecule, the Selectivity Index in data set [8] was determined as 6.5. Also, the EC50 in data set [9] was 52 µg/mL.

For `CC(C)(C)c1cc(C(=O)Nc2cccc(C(=O)NCCCNC(=N)N)c2)cc(C(C)(C)C)c1.Cl`, the Activity result in data set [14] was “Dose-dependent effect”. Also, the MIC in data set [2] came to 4 µg/mL; in [4], 4 µg/mL; in data set [7], 16 µg/mL; in [10] it was 8 µg/mL; in [11], 8 µg/mL; in data set [13], 4 µg/mL. For the same molecule, the Selectivity Index in data set [8] was determined as 14.8. Further, the EC50 in data set [9] was determined as 59 µg/mL.

Take `CC(C)(C)c1cc(NC(=O)c2ccc(C(=O)NCCCNC(=N)N)cc2)cc(C(C)(C)C)c1.Cl`: the minimum inhibitory concentration (MIC) is 8 µg/mL in [1]; 4 µg/mL in data set [2]; 8 µg/mL in [3]; 4 µg/mL in [4]; 16 µg/mL in [5]; 8 µg/mL in data set [6]. The MIC in [7] was 8 µg/mL; in data set [10], 8 µg/mL; in data set [11] it was 8 µg/mL; in data set [12] it was 4 µg/mL; in data set [13], 2 µg/mL. The Selectivity Index in [8] was found to be 10.5. In addition, in [9], the EC50 was found to be 42 µg/mL.

Regarding `CC(C)(C)c1cc(NC(=O)c2ccc(C(=O)NCCNC(=N)N)cc2)cc(C(C)(C)C)c1.Cl`, the MIC in data set [1] came to 8 µg/mL; in data set [2], 4 µg/mL; in [3], 8 µg/mL; in [4], 4 µg/mL; in data set [5], 16 µg/mL; in data set [6], 8 µg/mL. Besides, the MIC in data set [7] is 16 µg/mL; in data set [10], 4 µg/mL; in [11], 8 µg/mL; in data set [12], 4 µg/mL; in [13] it was 2 µg/mL. For the same molecule, the Selectivity Index in data set [8] is 11. In addition, the EC50 in data set [9] amounted to 44 µg/mL.

Regarding `CC(C)(C)c1cc(C(=O)Nc2ccc(C(=O)NCCNC(=N)N)cc2)cc(C(C)(C)C)c1.Cl`, the MIC was 8 µg/mL in data set [1]; 4 µg/mL in data set [2]; over 64 µg/mL in data set [3]; 4 µg/mL in data set [4]; 16 µg/mL in [5]; 8 µg/mL in data set [6]. For the same molecule, the minimal inhibitory concentration (MIC) in [7] came to 16 µg/mL; in data set [10], 4 µg/mL; in [11], 8 µg/mL; in data set [12], 4 µg/mL; in data set [13], 2 µg/mL. In addition, the Activity entry in [14] was “Dose-dependent effect”. For the same molecule, in [8], the Selectivity Index turned out to be 9.5. In data set [9], this molecule returned an EC50 of 38 µg/mL.

For the molecule `CC(C)(C)c1cc(C(=O)Nc2ccc(C(=O)NCCCN)cc2)cc(C(C)(C)C)c1.Cl`, the MIC in data set [2] is 4 µg/mL; in [4], 8 µg/mL; in data set [7] it was 32 µg/mL; in [10], 8 µg/mL; in [11] it was 8 µg/mL; in data set [13], 4 µg/mL. Further, the Selectivity Index in data set [8] amounted to 3.9. In data set [9], this molecule came in with an EC50 of 31 µg/mL.
